Measured values taken from article PMC11462461 (Heliyon, 2024).

How the values were obtained:
HCT116 cells [1] = experiment: MTT assay, HCT116; assay type: cell-based; conditions: Homo sapiens, HCT-116, 48 h
Outline: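 STR-authenticated, mycoplasma-tested HCT116 cells were grown in 10 % FBS medium at 37 °C. They were seeded in 96-well plates, left to attach overnight, and exposed to increasing concentrations of test compound for 48 h. DMSO-treated cells were the control. MTT formazan was solubilized and read at 570 nm. Experiments were repeated thrice, with SEM error bars.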

HeLa cells = experiment: MTT assay, HeLa; assay type: cell-based; conditions: Homo sapiens, 48 h
Outline: (§1)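 Cells were STR-authenticated and mycoplasma-tested (HEK was a gift; the others were from a national cell repository). They were cultured with 10 % FBS at 37 °C, with or without 5 % CO2, then plated in 96-well plates and allowed to attach overnight. Test compound was added at increasing concentrations for 48 h. Solubilized MTT formazan absorbance was read at 570 nm. At least three independent experiments were run.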

MDA-MB-231 cells = experiment: MTT assay, MDA-MB-231; assay type: cell-based; conditions: Homo sapiens, MDA-MB-231, 48 h
Outline: as §1

HEK cells = experiment: MTT assay, normal kidney cells HEK; assay type: cell-based, Human; conditions: for IC50: Homo sapiens, HEK293, 48 h
Outline: as §1

HCT116 cells [2] = experiment: Foci formation assay; assay type: cell-based, Human; conditions: HCT116, 12 days, crystal violet
HCT116 cells [3] = experiment: Acridine orange/PI dual staining; assay type: cell-based, Human; conditions: HCT116, 48 h
HCT116 cells [4] = experiment: Hoechst/PI double staining; assay type: cell-based, Human; conditions: HCT116, 48 h

IC50 (HCT116 cells [1])	IC50 (HeLa cells)	IC50 (MDA-MB-231 cells)	Compound	IC50 (HEK cells)	toxicity towards normal cell lines (HEK cells; HeK)	colony formation (HCT116 cells [2])	propidium iodide uptake (live/dead cells) (HCT116 cells [3])	propidium iodide uptake and nuclear membrane deformation (HCT116 cells [4])
> 50 µM	> 50 µM	> 50 µM	COc1ccc(-c2cc(C(=O)Nc3ccccc3)c3cc(-c4cc(C)ccc4F)ccc3n2)cc1 [Compound 7f, 6-(2-Fluoro-5-methylphenyl)-2-(4-methoxyphenyl)-N-phenylquinoline-4-carboxamide]	> 50 µM	–	–	–	–
39.8 ± 0.11 µM	38.3 ± 0.25 µM	> 50 µM	COc1ccc(-c2cc(C(=O)Nc3ccccc3)c3cc(-c4ccc(Cl)cc4)ccc3n2)cc1 [Compound 7d, 6-(4-chlorophenyl)-2-(4-methoxyphenyl)-N-phenylquinoline-4-carboxamide]	> 50 µM	–	–	–	–
> 50 µM	> 50 µM	> 50 µM	COc1ccc(-c2cc(C(=O)Nc3ccccc3)c3cc(-c4cnc(Cl)c(C)c4)ccc3n2)cc1 [Compound 7g, 6-(6-Chloro-5-methylpyridin-3-yl)-2-(4-methoxyphenyl)-N-phenylquinoline-4-carboxamide]	> 50 µM	–	–	–	–
42.5 ± 0.23 µM	> 50 µM	> 50 µM	COc1ccc(F)cc1-c1ccc2nc(-c3ccc(F)cc3)cc(C(=O)Nc3ccccc3)c2c1 [Compound 7j, 6-(5-Fluoro-2-methoxyphenyl)-2-(4-fluorophenyl)-N-phenylquinoline-4-carboxamide]	> 50 µM	–	–	–	–
41.8 ± 0.16 µM	42.4 ± 0.37 µM	> 50 µM	COc1ccc(-c2cc(C(=O)Nc3ccccc3)c3cc(-c4cc(Cl)ccc4F)ccc3n2)cc1 [Compound 7c, 6-(5-Chloro-2-fluorophenyl)-2-(4-methoxyphenyl)-N-phenylquinoline-4-carboxamide]	> 50 µM	–	–	–	–

Further lines, the compound ahead of its results:

Compound	IC50 (HCT116 cells [1])	IC50 (HeLa cells)	IC50 (MDA-MB-231 cells)	IC50 (HEK cells)	toxicity towards normal cell lines (HEK cells; HeK)	colony formation (HCT116 cells [2])	propidium iodide uptake (live/dead cells) (HCT116 cells [3])	propidium iodide uptake and nuclear membrane deformation (HCT116 cells [4])
COc1ccc(-c2cc(C(=O)Nc3ccccc3)c3cc(-c4ccccc4)ccc3n2)cc1 [Compound 7a, 2-(4-methoxyphenyl)-N,6-diphenylquinoline-4-carboxamide]	35.6 ± 0.06 µM	41.3 ± 0.06 µM	39.2 ± 0.13 µM	> 50 µM	less toxicity towards normal cell lines	inhibit colony formation of colon cancer cells in a concentration dependent manner	propidium iodide uptake in concentration dependent manner	uptake of propidium iodide in concentration dependent manner with nuclear membrane deformation in dead cells
COc1ccc(-c2cc(C(=O)Nc3ccccc3)c3cc(-c4cc(F)ccc4OC)ccc3n2)cc1 [Compound 7b, 6-(5-Fluoro-2-methoxyphenyl)-2-(4-methoxyphenyl)-N-phenylquinoline-4-carboxamide]	43.3 ± 0.53 µM	41.6 ± 0.58 µM	> 50 µM	> 50 µM	–	–	–	–
O=C(Nc1ccccc1)c1cc(-c2ccccc2)nc2ccc(-c3ccccc3)cc12 [Compound 7h, N,2,6-triphenylquinoline-4-carboxamide]	41.6 ± 0.11 µM	43.3 ± 0.31 µM	46.3 ± 0.18 µM	> 50 µM	–	–	–	–
COc1ccc(-c2cc(C(=O)Nc3ccccc3)c3cc(-c4cccs4)ccc3n2)cc1 [Compound 7e, 2-(4-methoxyphenyl)-N-phenyl-6-(thiophen-2-yl)quinoline-4-carboxamide]	> 50 µM	> 50 µM	> 50 µM	> 50 µM	–	–	–	–
COc1ccc(F)cc1-c1ccc2nc(-c3ccccc3)cc(C(=O)Nc3ccccc3)c2c1 [Compound 7i, 6-(5-Fluoro-2-methoxyphenyl)-N,2-diphenylquinoline-4-carboxamide]	44.2 ± 0.08 µM	> 50 µM	> 50 µM	> 50 µM	–	–	–	–
COc1cccc2c1C(=O)c1c(O)c3c(c(O)c1C2=O)C[C@@](O)(C(=O)CO)C[C@@H]3O[C@H]1C[C@H](N)[C@H](O)[C@H](C)O1 [Doxorubicin, reference compound]	1.26 ± 0.09 µM	5.04 ± 0.41 µM	5.32 ± 0.11 µM	8.23 ± 0.73 µM	–	–	–	–
